The record followed here is ChEMBL document CHEMBL4330154, “Di- and heptavalent nicotinic analogues to interfere with α7 nicotinic acetylcholine receptors” (Bioorg Med Chem, 2019).

Assay type in all cases: cell-based
The target of assay [1] is T1, Neuronal acetylcholine receptor subunit alpha-7 (Homo sapiens, UniProt P36544). The assay can be described thus: Antagonist activity at human alpha7 nAChR expressed in Xenopus laevis oocytes assessed as inhibition of ACh-induced inward current at -60 mV holding potential preincubated for 1 min followed by ACh addition by two-microelectrode voltage clamp assay. Put shortly: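 Oocytes expressing human α7 mRNA were clamped at −60 mV on an automated TEVC rig, using electrodes of 50–60 MΩ filled with 1 M KCl/1 M ammonium acetate. The bath was OR2 (88 mM NaCl, 1 mM MgCl₂, 5 mM Hepes, pH 7.6). ACh 100 μM was applied three times with 4 min washes between. Each oocyte then got a 1 min compound preincubation followed by 100 μM ACh plus the same compound concentration. IC50 came from a Hill fit of the fractional current.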

The target in assay [2] is T1, Neuronal acetylcholine receptor subunit alpha-7. The assay can be described thus: Antagonist activity at human alpha7 nAChR expressed in Xenopus laevis oocytes assessed as inhibition of ACh-induced inward current at -60 mV holding potential preincubated for 1 min followed by ACh addition by two-microelectrode voltage clamp assay relative to 2-(2-(2-(2-(4-(5-(1-methylpyrrolidin-2-yl)pyridin-3-yl)-1H-1,2,3-triazol-1-yl)ethoxy)ethoxy)ethoxy)ethanol.

Assay [3] shares this target. The assay can be described thus: Antagonist activity at human alpha7 nAChR expressed in Xenopus laevis oocytes assessed as inhibition of ACh-induced inward current at -60 mV holding potential preincubated for 1 min followed by ACh addition by two-microelectrode voltage clamp assay relative to cyclodextrin reference compound. In a few lines:
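Human α7 mRNA expressed in Xenopus oocytes; automated two-electrode voltage clamp at -60 mV holding, electrodes filled with 1 M KCl/1 M ammonium acetate; OR2 buffer (88 mM NaCl, 1 mM MgCl2, 5 mM Hepes, pH 7.6). Three 100 μM ACh applications spaced by 4 min washes; 1 min compound preincubation, then 100 μM ACh plus compound. IC50 from fit F = 1/[1+([X]/IC50)^nH].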

T1 sequence (P36544 whole entry): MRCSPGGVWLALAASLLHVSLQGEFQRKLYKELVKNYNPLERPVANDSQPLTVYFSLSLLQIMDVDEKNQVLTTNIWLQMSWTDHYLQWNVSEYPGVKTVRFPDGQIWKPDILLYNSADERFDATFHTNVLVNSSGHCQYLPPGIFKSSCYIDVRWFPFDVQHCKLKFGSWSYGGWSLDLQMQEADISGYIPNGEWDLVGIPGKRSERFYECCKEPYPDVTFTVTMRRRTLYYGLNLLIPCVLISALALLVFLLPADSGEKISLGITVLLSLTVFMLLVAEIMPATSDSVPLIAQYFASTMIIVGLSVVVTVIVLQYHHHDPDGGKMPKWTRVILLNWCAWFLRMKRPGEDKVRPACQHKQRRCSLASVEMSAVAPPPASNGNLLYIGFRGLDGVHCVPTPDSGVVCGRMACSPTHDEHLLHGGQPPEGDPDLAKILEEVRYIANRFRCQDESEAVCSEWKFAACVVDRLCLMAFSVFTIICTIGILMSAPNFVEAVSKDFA

As a reminder, the IC50 is the concentration that inhibits the measured activity by half. In the case of `CN1CCCC1c1cncc(-c2cn(CCOCCOCCOCCOCCOCCOCCOCCOCCOCCOCCOCCOCCOCCOCCOCCOCCOCCOCCOCCn3cc(-c4cncc(C5CCCN5C)c4)nn3)nn2)c1` (configuration not stated), in assay [1], the IC50 amounted to 160 µM and the inhibition result is “Dose-dependent effect”. For the same compound, the fold change (FC) in assay [2] turned out to be 0.61.
In the case of `CN1CCCC1c1cncc(-c2cn(CCOCCOCCOCCOCCOCCOCCOCCOCCOCCOCCOCCOCCOCCOCCOCCOCCOCCOCCOCCOCCOCCOCCOCCOCCOCCOCCOCCn3cc(-c4cncc(C5CCCN5C)c4)nn3)nn2)c1` (configuration not stated), in assay [1], the concentration for half-maximal inhibition (IC50) stood at 21 µM and the inhibition result was “Dose-dependent effect”. The fold change (FC) in assay [2] was determined as 4.6.
Turning to `CN1CCCC1c1cncc(-c2cn(C[C@H]3O[C@@H]4O[C@H]5[C@H](O)[C@@H](O)[C@@H](O[C@H]6[C@H](O)[C@@H](O)[C@@H](O[C@H]7[C@H](O)[C@@H](O)[C@@H](O[C@H]8[C@H](O)[C@@H](O)[C@@H](O[C@H]9[C@H](O)[C@@H](O)[C@@H](O[C@H]%10[C@H](O)[C@@H](O)[C@@H](O[C@H]3[C@H](O)[C@H]4O)O[C@@H]%10Cn3cc(-c4cncc(C%10CCCN%10C)c4)nn3)O[C@@H]9Cn3cc(-c4cncc(C9CCCN9C)c4)nn3)O[C@@H]8Cn3cc(-c4cncc(C8CCCN8C)c4)nn3)O[C@@H]7Cn3cc(-c4cncc(C7CCCN7C)c4)nn3)O[C@@H]6Cn3cc(-c4cncc(C6CCCN6C)c4)nn3)O[C@@H]5Cn3cc(-c4cncc(C5CCCN5C)c4)nn3)nn2)c1` (some centres not stated), in assay [1], the half-inhibitory concentration (IC50) came out at 196 µM and the inhibition entry was “Dose-dependent effect”. Moreover, in assay [3], the fold change (FC) was 0.14.
With `CN1CCCC1c1cncc(-c2cn(CCOCCOCCOCCOCCOCCOCCOCCn3cc(-c4cncc(C5CCCN5C)c4)nn3)nn2)c1` (configuration not stated), in assay [1], the IC50 is 611 µM and the inhibition result was “Dose-dependent effect”. For the same compound, in assay [2], the fold change (FC) was determined as 0.16.
The like results for `CN1CCCC1c1cncc(-c2cn(CCOCCOCCOCCOCCOCCOCCOCCOCCOCCOCCOCCn3cc(-c4cncc(C5CCCN5C)c4)nn3)nn2)c1` (configuration not stated) were, in that order, 300 µM, “Dose-dependent effect” and 0.32.
On to `CN1CCCC1c1cncc(-c2cn(C[C@H]3O[C@@H]4O[C@H]5[C@H](O)[C@@H](O)[C@@H](O[C@H]6[C@H](O)[C@@H](O)[C@@H](O[C@H]7[C@H](O)[C@@H](O)[C@@H](O[C@H]8[C@H](O)[C@@H](O)[C@@H](O[C@H]9[C@H](O)[C@@H](O)[C@@H](O[C@H]%10[C@H](O)[C@@H](O)[C@@H](O[C@H]3[C@H](O)[C@H]4O)O[C@@H]%10CO)O[C@@H]9CO)O[C@@H]8CO)O[C@@H]7CO)O[C@@H]6CO)O[C@@H]5CO)nn2)c1` (some centres not stated), for which, in assay [1], the IC50 was determined as 56 µM and the inhibition result was “Dose-dependent effect”.
The like results for `CN1CCCC1c1cncc(-c2cn(CCOCCOCCOCCO)nn2)c1` (configuration not stated) were, in that order, 195 µM and “Dose-dependent effect”.
For `CN1CCCC1c1cncc(-c2cn(CCOCCOCCOCCn3cc(-c4cncc(C5CCCN5C)c4)nn3)nn2)c1` (configuration not stated), in assay [1], the half-inhibitory concentration (IC50) stood at 12 µM and the inhibition entry was “Dose-dependent effect”. The fold change (FC) in assay [2] came to 8.1.
